Measurements published in ChEMBL document CHEMBL1124191, “Design of rat renin inhibitory peptides” (J Med Chem, 1988).
*1 amine or outer side, *2 acyl side, *3 side chain or, on linkers, in order; H or OH if unused. Where a SMILES comes first, the peptide text is derived from it. [ ]: non-standard residue; d: D form. Ahppa(3S,4S) = O=C(C[C@H](O)[C@H](Cc1ccccc1)N[*:1])[*:2]; Sta = CC(C)C[C@H](N)[C@@H](O)CC(=O)O

Target: T1, Renin (Homo sapiens, UniProt P00797)
T1 sequence (P00797 whole entry): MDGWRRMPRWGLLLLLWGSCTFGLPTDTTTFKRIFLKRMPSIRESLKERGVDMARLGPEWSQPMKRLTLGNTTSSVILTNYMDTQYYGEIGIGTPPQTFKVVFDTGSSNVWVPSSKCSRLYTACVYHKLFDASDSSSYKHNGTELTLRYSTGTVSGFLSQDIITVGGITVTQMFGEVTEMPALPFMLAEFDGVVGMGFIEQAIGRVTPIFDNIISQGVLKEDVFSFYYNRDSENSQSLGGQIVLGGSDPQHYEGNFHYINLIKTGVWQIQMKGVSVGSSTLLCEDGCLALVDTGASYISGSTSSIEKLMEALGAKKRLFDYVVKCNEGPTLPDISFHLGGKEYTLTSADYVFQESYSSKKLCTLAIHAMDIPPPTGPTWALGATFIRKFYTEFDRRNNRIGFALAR
Assay: Compound was tested for its inhibitory activity against human plasma renin
Type: cell-free

IC50 [nM] | SMILES
15 | CC(=O)N[C@@H](Cc1cnc[nH]1)C(=O)N1CCC[C@@H]1C(=O)N[C@@H](Cc1ccccc1)C(=O)N[C@H](C(=O)N[C@@H](CC1CCCCC1)[C@@H](O)CC(=O)N[C@@H](CC(C)C)C(=O)N[C@@H](Cc1ccccc1)C(N)=O)C(C)C
0.5 | CC(=O)N[C@@H](Cc1cnc[nH]1)C(=O)N1CCC[C@@H]1C(=O)N[C@@H](Cc1ccccc1)C(=O)N[C@@H](Cc1cnc[nH]1)C(=O)N[C@@H](CC1CCCCC1)[C@@H](O)CC(=O)N[C@@H](CC(C)C)C(=O)N[C@@H](Cc1ccccc1)C(N)=O
3.2 | CC(=O)N[C@@H](Cc1cnc[nH]1)C(=O)N1CCC[C@@H]1C(=O)N[C@@H](Cc1ccccc1)C(=O)N[C@H](C(=O)N[C@@H](CC(C)C)[C@@H](O)CC(=O)N[C@@H](CC(C)C)C(=O)N[C@@H](Cc1ccccc1)C(N)=O)C(C)C
14 | CC(=O)N[C@@H](Cc1cnc[nH]1)C(=O)N1CCC[C@@H]1C(=O)N[C@@H](Cc1ccccc1)C(=O)N[C@@H](Cc1cnc[nH]1)C(=O)N[C@@H](CC(C)C)[C@@H](O)CC(=O)N[C@@H](CC(C)C)C(=O)N[C@@H](Cc1ccccc1)C(N)=O

Test system: Rattus norvegicus
Assay: Compound evaluated for decrease in mean arterial pressure at a minimal dose of 100 ug/kg in rats
Type: functional, Artery

SMILES | Decrease [%]
CC(=O)N[C@@H](Cc1c[nH]cn1)C(=O)N1CCC[C@H]1C(=O)N[C@@H](Cc1ccccc1)C(=O)N[C@@H](Cc1c[nH]cn1)C(=O)N[C@@H](CC(C)C)[C@@H](O)CC(=O)N[C@@H](CC(C)C)C(=O)N[C@@H](Cc1ccccc1)C(N)=O | 13.2

Target: T2, Renin (Rattus norvegicus, UniProt P08424)
T2 sequence (P08424 whole entry): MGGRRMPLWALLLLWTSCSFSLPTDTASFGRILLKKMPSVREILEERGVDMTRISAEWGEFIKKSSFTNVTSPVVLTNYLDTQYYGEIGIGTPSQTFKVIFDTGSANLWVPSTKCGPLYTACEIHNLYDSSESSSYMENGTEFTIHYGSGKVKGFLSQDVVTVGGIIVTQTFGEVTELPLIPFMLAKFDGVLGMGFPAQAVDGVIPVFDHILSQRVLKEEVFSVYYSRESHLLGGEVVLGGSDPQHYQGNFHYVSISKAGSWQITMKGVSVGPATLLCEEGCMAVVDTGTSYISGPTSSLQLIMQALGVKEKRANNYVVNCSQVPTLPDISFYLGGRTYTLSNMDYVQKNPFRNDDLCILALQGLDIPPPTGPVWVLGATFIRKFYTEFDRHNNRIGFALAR
Assay: Inhibitory activity against rat plasma renin in vitro.
Type: cell-free
How it was run: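 Pooled EDTA rat plasma with added PMSF 5 mM, 8-hydroxyquinoline 3 mM and extra EDTA 5 mM, at pH 7.4, mixed with serial 1:10 peptide dilutions (Tris/DMSO), split, and incubated 1 h at 37 and 0 °C.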

IC50 [nM] | SMILES
34 | COc1ccc(C[C@H](NC(C)=O)C(=O)N2CCC[C@H]2C(=O)N[C@@H](Cc2ccccc2)C(=O)N[C@H](C(=O)N[C@@H](CC(C)C)[C@@H](O)CC(=O)N[C@@H](CC(C)C)C(=O)N[C@@H](Cc2ccccc2)C(N)=O)C(C)C)cc1 (Ac-Y(Me)PFV[Sta]LF-NH2)
1600 | CC(C)C[C@H](NC(=O)[C@H](Cc1cnc[nH]1)NC(=O)[C@H](Cc1ccccc1)NC(=O)[C@@H]1CCCN1C(=O)[C@H](Cc1cnc[nH]1)NC(=O)[C@@H]1CCCN1)[C@@H](O)CC(=O)N[C@@H](Cc1ccc(O)cc1)C(=O)N[C@@H](Cc1ccc(O)cc1)C(N)=O (H-PHPFH[Sta]YY-NH2)
150 | CC(=O)N[C@@H](Cc1cnc[nH]1)C(=O)N1CCC[C@H]1C(=O)N[C@@H](Cc1ccccc1)C(=O)N[C@@H](Cc1cnc[nH]1)C(=O)N[C@@H](Cc1ccccc1)[C@@H](O)CC(=O)N[C@@H](CC(C)C)C(=O)N[C@@H](Cc1ccccc1)C(N)=O (Ac-HPFH[Ahppa(3S,4S)]LF-NH2)
240 | CC(=O)N[C@@H](Cc1cnc[nH]1)C(=O)N1CCC[C@H]1C(=O)N[C@@H](Cc1c[nH]c2ccccc12)C(=O)N[C@@H](Cc1cnc[nH]1)C(=O)N[C@@H](CC(C)C)[C@@H](O)CC(=O)N[C@@H](CC(C)C)C(=O)N[C@@H](Cc1ccccc1)C(N)=O (Ac-HPWH[Sta]LF-NH2)
50 | CC(=O)N[C@@H](Cc1cnc[nH]1)C(=O)N1CCC[C@H]1C(=O)N[C@@H](Cc1ccccc1)C(=O)N[C@@H](Cc1cnc[nH]1)C(=O)N[C@@H](CC1CCCCC1)[C@@H](O)CC(=O)N[C@@H](CC(C)C)C(=O)N[C@@H](Cc1ccccc1)C(N)=O
310 | CC(=O)N[C@@H](Cc1cnc[nH]1)C(=O)N1CCC[C@H]1C(=O)N[C@@H](Cc1ccccc1)C(=O)N[C@@H](CC(C)C)C(=O)N[C@@H](CC(C)C)[C@@H](O)CC(=O)N[C@@H](CC(C)C)C(=O)N[C@@H](Cc1ccccc1)C(N)=O

Test system: Rattus norvegicus
Assay: Compound evaluated for decrease in mean arterial pressure at a minimal dose of 3 ug/kg in rats
Type: functional, Artery

SMILES | Decrease [%]
CC(=O)N[C@@H](Cc1c[nH]cn1)C(=O)N1CCC[C@H]1C(=O)N[C@@H](Cc1ccccc1)C(=O)N[C@H](C(=O)N[C@@H](CC(C)C)[C@@H](O)CC(=O)N[C@@H](CC(C)C)C(=O)N[C@@H](Cc1ccccc1)C(N)=O)C(C)C | 4.9
